Only some compounds are listed: those with a hit (about 3.1% of all), similar ones and a draw of the others.
miR-122 sensor = inhibitors of miR-122 in Huh7 cells. Huh7 miR-122 Renilla luciferase sensor, 48 h; neutral wells = 0, positive control = 100. activation (reporter increase), % at 12.5 µM. 340,000 compounds, 0.3% hits;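 active = mean replicate activation score at least 90 and every replicate individually at or above 90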;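 also: higher luciferase means less miR-122 activity so hits act as miR-122 inhibitors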
Cneo AK release = Cryptococcus neoformans lysis via adenylate kinase release; C. neoformans lysis, adenylate kinase release luminescence, 4 h; normalised: neutral wells 0, clomiphene wells 100; lysis activity, % at 15 µM; 360,000 compounds, 0.2% hits;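 active = mean lysis activity across replicates of at least 80%, whatever share of replicates individually reach that level; inactive = mean lysis activity below 80%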
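Assay system: C. neoformans cells. Amount: yeast cell density of 5 × 10^6 cells/mL. Technique: AK luminescence. Buffer or medium: YPD. Times: static 4 h at 37 °C with compound, 1 h detection. Dosing: single-point compound dose. Read-out: lysis from increased AK signal.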
rRNA inh HTS = inhibitors of bacterial rRNA selective over humanized ribosomes; E. coli WT GFP vs humanized-ribosome RFP mutants, fluorescence, 24 h; hits give low values; DMSO median 0, no signal -100; GFP signal change (wild-type ribosome), % (test concentration not listed); 350,000 compounds, 1.6% hits; AID 720706;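 active = significant combined selectivity score with lowered wild-type GFP, culture density cut under 30%, mutant RFP and density less affected; inactive = any of these conditions unmet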
F508del corr = correctors of CFTR F508del function in bronchial epithelial cells | CFBE cells, YFP halide quenching; stimulated with forskolin plus potentiator P3; % fluorescence drop versus neutral controls | AID 720511 | 350,000 compounds, 0.36% hits | activity (quench increase), % at 7.58 µM;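 active = mean added fluorescence quench of at least 8% versus neutral control, with both replicates also reaching 8%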;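 also: cells transiently co-express mutant CFTR-F508del with the halide-sensitive YFP; corrector assay measuring rescue of mutant channel to the surface after 24 h compound exposure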
Env fusion inh = HIV envelope-mediated fusion inhibition | HeLa-JRFL Env/CEM21 cell fusion, luciferase | inhibition, % at 12.3 µM | 360,000 compounds, 1.1% hits;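 active = mean replicate inhibition score of at least 50 and every replicate individually at or above 50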;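 also: 0% = plate neutral controls and 100% = maraviroc near 300 nM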
INS-1E GSIS act = primary screen for activators of insulin secretion dependent on glucose, INS-1E cells, GLuc reporter luminescence; INS-1E GLuc reporter insulin secretion, 2-3 h; activation, % at 16.6 µM; 370,000 compounds, 0.61% hits;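 active = lowest replicate activation of at least 40%, so every replicate reaches that level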;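 also: 0% = median of neutral control wells and 100% = median of IBMX positive control wells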
* = called active by the depositor; i = inactive; nt = no result shown; [ ] = another dose, or the depositor's remark.

SMILES	miR-122 sensor	Cneo AK release	rRNA inh HTS	F508del corr	Env fusion inh	INS-1E GSIS act
CCOc1ccc(-c2nnn(CC(=O)Nc3ccccc3OC)n2)cc1OCC	3	-1	nt	nt	5	68*
C[C@@H]1CN([C@@H](C)CO)C(=O)c2cccc(NC(=O)Nc3ccc4c(c3)OCO4)c2O[C@@H]1CN(C)C	-1[16.7 µM]	-2	8	-2	nt	33
O=C(/C=C/c1ccco1)NC(=S)Nc1ccc(C(=O)O)cc1	nt	nt	3	1	-9	7
CS(=O)(=O)N1CC2(C1)[C@H](c1ccccc1)[C@H](CO)N2CC1CCCC1	nt	nt	-7	-3	nt	-10
C[C@H]1CN([C@@H](C)CO)C(=O)Cc2cc(NC(=O)NC3CCCCC3)ccc2O[C@@H]1CN(C)Cc1ccccc1	2[16.7 µM]	9	2	0	3[16.7 µM]	-3
C/C=C/c1ccc2c(c1)O[C@@H](CN(C)C(=O)COC)[C@H](C)CN([C@H](C)CO)S2(=O)=O	nt	-7	-2	-2	2[16.7 µM]	3
C[C@H]1CN([C@@H](C)CO)C(=O)c2cc(C#CC3CC3)cnc2O[C@H]1CN(C)Cc1ccccn1	1[16.7 µM]	45	5	-3	-19[16.7 µM]	-6
C[C@H]1CCCCO[C@H](CN(C)C(=O)Nc2cccc3ccccc23)[C@@H](C)CN([C@@H](C)CO)C(=O)c2cc(NC(=O)Nc3cccc4ccccc34)ccc2O1	3[16.7 µM]	1	0	0	23[16.7 µM]	3
O=C(O)c1ccc(S(=O)(=O)N2CCC3(CC2)CC(=O)c2ccccc2O3)cc1	-2	-1	-1	2	11	50*
COc1ccc(C)cc1NC(=O)C(OC(=O)c1ccc(Cl)c(S(=O)(=O)N(C)c2ccccc2)c1)c1ccccc1 (centres undefined)	7	0	10	9.2*	36	-10
Cc1noc(C)c1S(=O)(=O)N(C)C[C@@H]1Oc2c(NC(=O)c3cnccn3)cccc2C(=O)N([C@@H](C)CO)C[C@@H]1C	166*[16.7 µM]	114*	-4	0	1[16.7 µM]	32
Cc1cc(Br)cc(Cl)c1OC(=O)c1ccncc1	3	0	0	1	-36	94*
Cc1nn(-c2ccc(F)cc2)c2nc(N)c(C#N)c(-c3ccc(O)c(O)c3)c12	3	3	-18*	4	13	-6
COCC(=O)N(C)C[C@H]1Oc2ncc(C#Cc3cccnc3)cc2C(=O)N([C@H](C)CO)C[C@H]1C	-6[16.7 µM]	-4	2	3	7[16.7 µM]	9
CC(=O)Nc1cccc2c1O[C@H](CN(C)C(C)=O)[C@@H](C)CN(C)C2=O	nt	nt	2	nt	nt	-5
Cn1cc(CCCC(=O)NCc2ccc(F)cc2)c2ccccc21	nt	0	-37*	-2	-26	-40
CCn1c(=O)c([N+](=O)[O-])c(N2CCOCC2)c2ccccc21	nt	nt	nt	nt	1	23
COc1ccc(C(=O)NC(=S)NCc2cccnc2)cc1Cl	-5	-4	-21*	-1	-18	-1
CC=Cc1ccc2n(c1=O)C[C@H]1[C@H](CO)[C@@H](C(=O)N3CCOCC3)N(Cc3ccccc3)[C@@H]21 (mixture of isomers)	-4[16.7 µM]	-3	-1	-2	nt	6
Cc1cc(Nc2cccc(Br)c2)c2ccccc2n1	nt	nt	17	nt	66*	-3
COc1c(F)c(F)c(C(=O)Nc2ccc(N3CCN(Cc4ccccc4)CC3)cc2)c(F)c1F	-8	nt	nt	nt	65*	nt
COc1ccc(Cc2c(-c3cccc(Br)c3)nc3ccc(Cl)cn23)c(C)c1	3	-1	-5	2	-50	1
O=C(Cc1cccc(NC(=O)C2CCN(C(=O)C3CCCC3)CC2)c1)Nc1cccc(C(=O)N2CCCCC2)c1	-4	-1	-7	-5	-17	1
COC(=O)c1sccc1NC(=O)c1cccs1	-4	1	13	-2	-3	11
CC(=NNC(=O)c1ccncc1)c1ccccc1O	1	0	-30*	7	31	22
SMILES	miR-122 sensor	Cneo AK release	rRNA inh HTS	F508del corr	Env fusion inh	INS-1E GSIS act
CCN(C[C@H]1N[C@@](C)(C(=O)OC)[C@H]2C(=O)N(Cc3ccccc3)C(=O)[C@@H]12)C(=O)Nc1ccc(Cl)cc1	nt	2	8	-1	64*	-12
COc1ccc(NC(=O)Nc2ccc(N3CCOCC3)c3nonc23)c(OC)c1	nt	nt	7	-4	8	-3
C[C@@H]1CN([C@@H](C)CO)C(=O)Cc2cc(NC(=O)CCCN(C)C)ccc2O[C@@H]1CN(C)S(=O)(=O)c1ccccc1	-1[16.7 µM]	nt	4	0	nt	12
CCOc1ccc(OCC)c(NC(=O)CSc2nc3cccnc3n2C)c1	-9	-2	-33*	nt	23	-10
Cc1c(C(=O)N2CCN(CCc3ccccn3)CC2)oc2ccc(F)cc12	-9	1	-4	1	-1	9
O=C1CNC[C@H]2[C@H](c3ccc(C4=CCCC4)cc3)[C@@H](CO)N12	nt	nt	-5	0	nt	6
C[C@H](CO)N1C[C@H](C)[C@@H](CN(C)C(=O)c2ccncc2)OCCCC[C@H](C)Oc2ccc(NC(=O)Cc3ccccc3)cc2C1=O	10[16.7 µM]	102*	-2	3	2[16.7 µM]	23
O=[N+]([O-])c1cccnc1N1CCN(c2ccccc2F)CC1	nt	nt	-34*	2	5	7
O=C(COC(=O)c1ccccc1)NCCC1=CCCCC1	nt	nt	-28*	-2	4	4
O=C(NCCc1ccccc1)N1c2ccccc2Sc2ccccc21	-8	0	nt	nt	60*	nt
CCOc1nc(-c2ccccc2)c2cc(Br)ccc2n1	-3	-2	-1	2	-6	47*
COn1c(-n2nc(C)cc2C)nc2ccccc2c1=O	3	91*	nt	nt	nt	nt
COc1cccc(CNC(=O)C[C@@H]2CC[C@H](NC(=O)C3CCOCC3)[C@H](CO)O2)c1	nt	1	6	0	12[16.7 µM]	3
Cc1cc(C)c2nc(N(CCCN(C)C)C(=O)c3ccc4c(c3)OCCO4)sc2c1	-3	3	-28*	-1	-18	10
Cc1scc(C(=O)NNC(=S)NC(C)c2ccccc2)c1C (centres undefined)	nt	nt	-20*	nt	6	-31
C[C@@H]1CN([C@H](C)CO)C(=O)Cc2cc(NS(=O)(=O)c3ccc(Cl)cc3)ccc2O[C@H]1CN(C)C(=O)Nc1ccccc1	-2[16.7 µM]	-1	2	0	nt	28
Cc1ccc(C(=O)Nc2cccc(C(=O)N/N=C/c3ccc(F)cc3)c2)cc1	nt	-3	-3	1	10	101*
CCCNC(=O)C[C@@H]1C[C@@H]2c3cc(NC(=O)C4CCOCC4)ccc3O[C@@H]2[C@@H](CO)O1	3[16.7 µM]	2	5	0	-5[16.7 µM]	8
O=C(c1ccccn1)N1CC(=O)N2[C@H](CO)[C@@H](c3ccc(-c4cccc(F)c4)cc3)[C@H]2C1	nt	nt	-2	2	nt	8
CN(C)C(=O)C[C@H]1C[C@H]2c3cc(NC(=O)C4CCOCC4)ccc3O[C@H]2[C@H](CO)O1	-6[16.7 µM]	-4	-1	-1	2[16.7 µM]	13
CN(C)S(=O)(=O)c1ccc(NC=C(C#N)C#N)cc1	2	138*	16	2	-9	37
